Our source for the Ratio IC50, IC50 and Papp values is ChEMBL document CHEMBL3091448, “Identification of potent and selective cathepsin S inhibitors containing different central cyclic scaffolds” (J Med Chem, 2013).

Bounds are passed on as bounds.

For one data set, the species on record is Homo sapiens. The data set can be described thus: Selectivity ratio of IC50 for human cathepsin-K to IC50 for human cathepsin-S.
In data set [1] the target is Cathepsin S (Homo sapiens, UniProt P25774). The data set can be described thus: Inhibition of human cathepsin-S using Z-Val-Val-Arg-AMC as substrate up to 20 mins by fluorescence assay. Summed up: (§1)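 Fluorogenic quenched-peptide cleavage assay. Enzymes at 1 nM in 100 mM potassium phosphate pH 6.5, 5 mM EDTA-Na, 0.001% Triton X-100 and 5 mM DTT. Enzyme was added to the compound dilutions, then 20 μM substrate started the reaction: Z-Val-Val-Arg-AMC, or Z-Leu-Arg-AMC for CatK. Fluorescence (ex 360/em 465 nm) was read over 20 min. IC50 is the mean of ≥2 independent experiments.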

In another data set the target is T1, Cathepsin K (Homo sapiens, UniProt P43235).
T1 sequence (P43235 whole entry): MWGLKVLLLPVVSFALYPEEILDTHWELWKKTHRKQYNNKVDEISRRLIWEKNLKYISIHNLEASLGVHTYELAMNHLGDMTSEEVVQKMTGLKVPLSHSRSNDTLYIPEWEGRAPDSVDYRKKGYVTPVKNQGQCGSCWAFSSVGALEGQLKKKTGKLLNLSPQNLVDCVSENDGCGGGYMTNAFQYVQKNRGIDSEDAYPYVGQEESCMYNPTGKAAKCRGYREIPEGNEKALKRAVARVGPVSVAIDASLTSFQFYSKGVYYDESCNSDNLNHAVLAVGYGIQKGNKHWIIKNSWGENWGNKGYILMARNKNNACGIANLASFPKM
The data set can be described thus: Inhibition of human cathepsin-K using Z-Leu-Arg-AMC as substrate up to 20 mins by fluorescence assay. An outline of the steps: as §1

The next data set concerns A20. As to the kind of experiment: Inhibition of ovalbumin-induced antigen presentation in mouse A20 cells treated 1 hr before ovalbumin addition incubated for 16 hrs followed by co-cultured with DO10.10 T-cell hybridoma cells for 24 hrs assessed as IL-2 production by luminex single-bead analysis. It is filed as functional, cell-based. Summed up:
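A20 cells were seeded at 3 × 10⁵/mL and preincubated with compound for 1 h. Ovalbumin was then added (5 mg/mL final) for 16 h. Cells were washed three times with PBS, then DO10.10 T-cell hybridoma cells (2 × 10⁵/mL) were added. After 24 h, IL-2 was quantified by Luminex single-bead assay using two anti-IL-2 antibodies. IC50 is the mean of ≥2 independent experiments.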

For the next data set, the target named is Cathepsin B (Homo sapiens, UniProt P07858). As to the kind of experiment: Inhibition of human cathepsin-B using Z-Val-Val-Arg-AMC as substrate up to 20 mins by fluorescence assay. An outline of the steps:
as §1

The next data set deals with Procathepsin L (Homo sapiens, UniProt P07711). As to the kind of experiment: Inhibition of human cathepsin-L using Z-Val-Val-Arg-AMC as substrate up to 20 mins by fluorescence assay. Summed up: as §1
Data set [2] is described as follows: Effective permeability of the compound by PAMPA. The format is ADME. The following applies: read-out: Peff.
Data set [3] concerns the target Cathepsin S (Mus musculus, UniProt O70370). As to the kind of experiment: Inhibition of mouse cathepsin-S using Z-Val-Val-Arg-AMC as substrate up to 20 mins by fluorescence assay. Summed up: as §1

Procathepsin L, sequence (P07711 whole entry): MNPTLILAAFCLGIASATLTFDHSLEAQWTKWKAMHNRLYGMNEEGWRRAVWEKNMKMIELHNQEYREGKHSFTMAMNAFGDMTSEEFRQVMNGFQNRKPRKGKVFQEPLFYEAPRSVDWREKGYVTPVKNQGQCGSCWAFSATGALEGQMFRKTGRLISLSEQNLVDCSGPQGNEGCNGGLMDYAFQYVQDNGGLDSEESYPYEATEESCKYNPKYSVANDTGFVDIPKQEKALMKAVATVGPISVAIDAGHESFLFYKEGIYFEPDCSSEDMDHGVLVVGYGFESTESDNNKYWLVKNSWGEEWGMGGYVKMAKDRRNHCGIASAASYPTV
Cathepsin S (Homo sapiens, UniProt P25774), sequence (P25774 whole entry): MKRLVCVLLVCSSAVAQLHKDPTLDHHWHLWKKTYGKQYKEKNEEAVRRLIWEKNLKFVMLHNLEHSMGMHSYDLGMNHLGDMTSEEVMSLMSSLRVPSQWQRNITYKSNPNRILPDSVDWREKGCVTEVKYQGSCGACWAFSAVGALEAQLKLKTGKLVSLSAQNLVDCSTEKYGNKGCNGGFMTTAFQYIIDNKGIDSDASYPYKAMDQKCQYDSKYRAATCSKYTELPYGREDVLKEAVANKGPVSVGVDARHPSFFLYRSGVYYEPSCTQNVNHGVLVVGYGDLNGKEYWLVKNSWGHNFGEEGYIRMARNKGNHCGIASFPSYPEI
Cathepsin S (Mus musculus, UniProt O70370), sequence (O70370 whole entry): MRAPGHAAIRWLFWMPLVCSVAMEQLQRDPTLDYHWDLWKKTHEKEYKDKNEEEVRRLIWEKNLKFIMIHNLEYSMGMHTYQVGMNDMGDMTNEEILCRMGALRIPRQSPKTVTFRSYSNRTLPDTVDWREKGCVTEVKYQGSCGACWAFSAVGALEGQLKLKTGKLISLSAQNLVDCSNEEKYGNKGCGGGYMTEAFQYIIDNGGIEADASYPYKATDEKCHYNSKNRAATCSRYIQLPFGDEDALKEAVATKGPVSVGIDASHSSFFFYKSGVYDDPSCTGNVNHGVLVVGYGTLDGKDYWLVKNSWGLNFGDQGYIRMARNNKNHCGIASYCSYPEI

For `N#CCNC(=O)[C@@H]1CC(F)(F)C[C@H]1C(=O)N1CCOCC1`, the Ratio IC50 in the data set listed under Homo sapiens is 1. The IC50 against Cathepsin S [1] is 830 nM; on Cathepsin K, 0.855 µM; with A20, 925 nM.
As to `N#CCNC(=O)[C@@H]1C[C@@H](S(=O)(=O)c2ccccc2Cl)C[C@H]1C(=O)N1CCOCC1`, the Ratio IC50 in the data set filed under Homo sapiens is over 20000. Also, the values for the IC50 against Cathepsin K and with A20 were over 25 µM and 3 nM, respectively.
Turning to `N#CC1(NC(=O)[C@@H]2C[C@@H](S(=O)(=O)c3ccccc3)C[C@H]2C(=O)N2CC(O)C2)CC1`, the IC50 was 7 nM against Cathepsin S [1]; 63.3 µM against Cathepsin B; over 25 µM against Cathepsin K; 16.2 µM against Procathepsin L; 572 nM in the data set on A20.
On to `N#CC1(NC(=O)[C@@H]2C[C@@H](S(=O)(=O)c3ccccc3)C[C@H]2C(=O)N2CCC(O)CC2)CC1`, for which the Papp in data set [2] amounted to 0.2 ×10⁻⁶ cm/s. The IC50 was 5.7 µM against Cathepsin B, over 25 µM against Cathepsin K, 4.6 µM at Procathepsin L and 371 nM in the data set with A20.
As for `N#CC1(NC(=O)[C@@H]2C[C@@H](S(=O)(=O)c3ccccc3)C[C@H]2C(=O)N2CCS(=O)(=O)CC2)CC1`, the Papp in data set [2] is 0.2 ×10⁻⁶ cm/s. The IC50 against Cathepsin S [1] is 4 nM; against Cathepsin B, 38 µM; against Cathepsin K, over 25 µM; against Procathepsin L, 15.8 µM; in the data set with A20, 816 nM.
Regarding `N#CC1(NC(=O)[C@@H]2C[C@@H](S(=O)(=O)c3ccccc3)C[C@H]2C(=O)N2CCOCC2)CC1`, the IC50 against Cathepsin B is 8.5 µM; at Cathepsin K it was 29.7 µM; at Procathepsin L, 12.2 µM; in the data set on A20, 12 nM.
Take `N#CCNC(=O)[C@@H]1C[C@@H](S(=O)(=O)CC2CC2)C[C@H]1C(=O)N1CCOCC1`: the Ratio IC50 in the data set listed under Homo sapiens is over 100. The IC50 against Cathepsin K is over 25 µM; in the data set on A20, 4510 nM.
The like results for `N#CCNC(=O)[C@@H]1C[C@@H](S(=O)(=O)c2ccccc2C(F)(F)F)C[C@H]1C(=O)N1CCOCC1` were, in that order, over 20000, over 25 µM and 2 nM.
With `CC(C)(C#N)NC(=O)[C@@H]1C[C@@H](S(=O)(=O)c2ccccc2)C[C@H]1C(=O)N1CCOCC1`, the half-maximal inhibitory concentration (IC50) is 3 nM against Cathepsin S [1]; over 25 µM at Cathepsin B; over 25 µM against Cathepsin K; over 25 µM on Procathepsin L; 43 nM with A20.
For `N#CC1(NC(=O)[C@@H]2C[C@@H](S(=O)(=O)c3ccccc3)C[C@H]2C(=O)N2CC3CCC(C2)O3)CC1`, the IC50 against Cathepsin S [1] was 1 nM; against Cathepsin B, 13.1 µM; at Cathepsin K it was over 25 µM; against Procathepsin L, 4.1 µM; in the data set on A20, 16 nM.
Turning to `N#CCNC(=O)[C@@H]1CN(S(=O)(=O)c2ccccc2)C[C@H]1C(=O)N1CCOCC1`, the Ratio IC50 in the data set listed under Homo sapiens is over 90. For the same compound, the results for the IC50 on Cathepsin S [1], against Cathepsin K and with A20 were 271 nM, over 25 µM and 4240 nM, respectively.
Regarding `N#CC1(NC(=O)[C@@H]2C[C@@H](S(=O)(=O)c3ccccc3)C[C@H]2C(=O)Nc2ccc(F)cc2)CC1`, the IC50 at Cathepsin S [1] is 26 nM; against Cathepsin B it was over 25 µM; against Cathepsin K, over 25 µM; at Procathepsin L, over 25 µM; with A20 it was 391 nM.
`N#CC1(NC(=O)[C@@H]2C[C@@H](S(=O)(=O)c3ccccc3)C[C@H]2C(=O)N2CCCCC2)CC1`: the IC50 against Cathepsin B was 3.6 µM; at Cathepsin K, over 25 µM; on Procathepsin L, 4.2 µM; in the data set with A20 it was 5 nM.
With `N#CC1(NC(=O)[C@@H]2C[C@@H](S(=O)(=O)c3ccccc3)C[C@H]2C(=O)N2CC3(COC3)C2)CC1`, the IC50 is 29.7 µM against Cathepsin B, over 25 µM on Cathepsin K, 22.2 µM at Procathepsin L and 248 nM in the data set with A20.
Turning to `N#CC1(NC(=O)[C@@H]2C[C@@H](S(=O)(=O)c3ccccc3)C[C@H]2C(=O)N2CCCC2)CC1`, the IC50 is 2 nM against Cathepsin S [1]; 7.1 µM against Cathepsin B; over 25 µM against Cathepsin K; 17 µM at Procathepsin L; 29 nM in the data set with A20.
On to `COc1ccc(C(C#N)NC(=O)[C@@H]2CCCC[C@@H]2NC(=O)/C=C/c2ccccc2)cc1OC` (stereo partly drawn), for which the IC50 is 640 nM against Cathepsin S [1] and 0.016 µM against Cathepsin K.
Consider `C[C@@H]1CN(C(=O)[C@@H]2C[C@H](S(=O)(=O)c3ccccc3)C[C@H]2C(=O)NC2(C#N)CC2)C[C@H](C)O1`, for which the IC50 on Cathepsin B is 3.2 µM; against Cathepsin K it was over 25 µM; against Procathepsin L, 2.7 µM; with A20, 1 nM.
Take `N#CC1(NC(=O)[C@@H]2C[C@@H](S(=O)(=O)c3ccccc3)CN2C(=O)c2ccccc2)CC1`: the IC50 against Cathepsin S [1] was 13 nM; against Cathepsin B, over 25 µM; on Cathepsin K, over 25 µM; against Cathepsin S [3], 29 nM; at Procathepsin L, over 25 µM; in the data set with A20 it was 217 nM.
Consider `N#CC1(NC(=O)[C@@H]2C[C@@H](S(=O)(=O)c3ccccc3)C[C@H]2C(=O)N2CCOCC2)CCC1`, for which the IC50 against Cathepsin B is over 25 µM; on Cathepsin K, over 25 µM; against Procathepsin L it was over 25 µM; in the data set on A20 it was 236 nM.
As for `CC1CCN(C(=O)[C@@H]2C[C@H](S(=O)(=O)c3ccccc3)C[C@H]2C(=O)NC2(C#N)CC2)CC1`, in data set [2], the Papp worked out at 4.6 ×10⁻⁶ cm/s. For the same compound, the IC50 at Cathepsin B was 0.7 µM; against Cathepsin K it was over 25 µM; against Procathepsin L, 1.9 µM; in the data set with A20, 2 nM.
For the compound `N#CCNC(=O)[C@@H]1CN(S(=O)(=O)c2ccccc2C(F)(F)F)C[C@H]1C(=O)N1CCOCC1`, in the data set listed under Homo sapiens, the Ratio IC50 is over 1000. Moreover, the values for the IC50 against Cathepsin S [1], against Cathepsin K and in the data set with A20 were 18 nM, over 25 µM and 118 nM, respectively.
Regarding `CN(C)C(=O)[C@@H]1C[C@H](S(=O)(=O)c2ccccc2)C[C@H]1C(=O)NC1(C#N)CC1`, the IC50 against Cathepsin S [1] is 6 nM; on Cathepsin B, 22.9 µM; at Cathepsin K it was over 25 µM; against Procathepsin L, 24.9 µM; in the data set on A20 it was 91 nM.
As for `N#CC1(NC(=O)[C@@H]2C[C@@H](S(=O)(=O)c3ccccc3)C[C@H]2C(=O)N2CCC2)CC1`, the IC50 on Cathepsin S [1] is 10 nM; against Cathepsin B it was 39.4 µM; on Cathepsin K it was over 25 µM; on Procathepsin L, 33.6 µM; with A20, 44 nM.
For the compound `N#CCNC(=O)[C@@H]1CN(S(=O)(=O)c2ccccc2Cl)C[C@H]1C(=O)N1CCOCC1`, the Ratio IC50 in the data set listed under Homo sapiens was over 1000. Also, the IC50 on Cathepsin S [1] is 12 nM; against Cathepsin K, over 25 µM; with A20, 208 nM.
With `N#CC1(NC(=O)[C@@H]2C[C@@H](S(=O)(=O)c3ccccc3)C[C@H]2C(=O)N2CCNCC2)CC1`, the IC50 was 13.3 µM against Cathepsin B, over 25 µM against Cathepsin K, 2.6 µM on Procathepsin L and 1340 nM with A20.
Regarding `CN1CCN(C(=O)[C@@H]2C[C@H](S(=O)(=O)c3ccccc3)C[C@H]2C(=O)NC2(C#N)CC2)CC1`, the IC50 is 2 nM against Cathepsin S [1]; 6.4 µM against Cathepsin B; over 25 µM against Cathepsin K; 4.7 µM at Procathepsin L; 17 nM in the data set with A20.
